From ChEMBL document CHEMBL1145938, “Synthesis and structure-activity relationship of aminobenzophenones. A novel class of p38 MAP kinase inhibitors with high antiinflammatory activity” (J Med Chem, 2003)

How the values were obtained:
[1] = target: T1, Myeloperoxidase (Mus musculus) (UniProt P11247); experiment: Inhibition of myeloperoxidase (MPO) activity induced by TPA in murine chronic irritative contact dermatitis model at 0.001 mg/ear (in vivo); assay type: organism-based
T1 sequence (whole entry): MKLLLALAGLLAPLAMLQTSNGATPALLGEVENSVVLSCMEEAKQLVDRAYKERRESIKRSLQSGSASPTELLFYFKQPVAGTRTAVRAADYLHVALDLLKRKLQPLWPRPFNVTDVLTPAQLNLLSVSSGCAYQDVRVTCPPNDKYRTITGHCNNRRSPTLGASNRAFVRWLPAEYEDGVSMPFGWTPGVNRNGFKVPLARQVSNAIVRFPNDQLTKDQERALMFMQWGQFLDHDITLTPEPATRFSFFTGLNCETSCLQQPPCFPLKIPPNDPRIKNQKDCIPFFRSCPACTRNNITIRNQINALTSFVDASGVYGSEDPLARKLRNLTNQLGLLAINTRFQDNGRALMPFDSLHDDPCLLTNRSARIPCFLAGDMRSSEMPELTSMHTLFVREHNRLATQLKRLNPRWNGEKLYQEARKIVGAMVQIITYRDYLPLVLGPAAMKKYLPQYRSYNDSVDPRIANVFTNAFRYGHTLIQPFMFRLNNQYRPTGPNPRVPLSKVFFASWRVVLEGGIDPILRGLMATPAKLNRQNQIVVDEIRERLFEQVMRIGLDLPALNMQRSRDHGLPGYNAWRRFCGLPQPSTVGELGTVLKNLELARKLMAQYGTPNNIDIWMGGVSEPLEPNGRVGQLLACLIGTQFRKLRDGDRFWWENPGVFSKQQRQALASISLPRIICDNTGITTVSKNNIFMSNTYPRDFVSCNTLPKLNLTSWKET

Mus musculus [2] = experiment: Inhibition of ear weight induced by 12-O-tetradecanoylphorbol-13-acetate (TPA) in murine chronic irritative contact dermatitis model at 0.001 mg/ear (in vivo); assay type: functional
Method in brief: (§1)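 Murine TPA-induced chronic irritative ear dermatitis, with compound given topically per ear. Ear swelling and ear weight were determined 5 h after the last application. Values are mean % inhibition ± SEM of three to five experiments.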

Mus musculus [3] = experiment: Inhibition of ear swelling induced by 12-O-tetradecanoylphorbol-13-acetate (TPA) in murine chronic irritative contact dermatitis model at 0.001 mg/ear (in vivo); assay type: functional; method in brief: as §1
MAP kinase p38 [4] = target: T2, MAP kinase p38 (Homo sapiens, UniProt O15264+Q15759+Q16539+P53778); experiment: In vitro inhibition of TNF-alpha release from LPS stimulated human peripheral blood mononuclear cells.; assay type: functional
Method in brief: (§2)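 Human PBMC from buffy coats (Lymphoprep), 5×10^5 cells/mL in RPMI1640 with 2% FCS, glutamine, penicillin/streptomycin; 30 min preincubation with compound, then LPS stimulation, 18 h at 37 °C, 5% CO2.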

MAP kinase p38 [5] = target: T2, MAP kinase p38; experiment: In vitro inhibition of IL1-beta release from LPS stimulated human peripheral blood mononuclear cells.; assay type: functional; method in brief: as §2
[6] = target: T3, Mitogen-activated protein kinase 14 (Homo sapiens, UniProt Q16539); experiment: In vitro inhibitory activity determined against human mitogen-activated protein kinase p38 alpha
Homo sapiens [7] = species on record: Homo sapiens; experiment: In vitro inhibition of gamma-interferon release by human […]; assay type: functional
Method in brief: (§3)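 Human PBMC were isolated from buffy coats and diluted 1:1 in saline. Cells were held at 5×10^5 cells/mL in RPMI1640 with 2 mM glutamine and penicillin/streptomycin, then preincubated 30 min with compound. IL-12: 2% FCS, IFN-γ 95 ng/mL for 18 h, then LPS for 24 h. IL-2 and IFN-γ: 10% FCS, phytohemagglutinin for 48 h. Supernatant cytokine measured by sandwich ELISA.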

Homo sapiens [8] = species on record: Homo sapiens; experiment: In vitro inhibition of cytokine IL-2 release by human […]; assay type: functional; method in brief: as §3
[9] = target: T4, Mitogen-activated protein kinase 13 (Homo sapiens) (UniProt O15264); experiment: Inhibition of Mitogen-activated protein kinase p38 delta at 1 uM
T4 sequence (whole entry): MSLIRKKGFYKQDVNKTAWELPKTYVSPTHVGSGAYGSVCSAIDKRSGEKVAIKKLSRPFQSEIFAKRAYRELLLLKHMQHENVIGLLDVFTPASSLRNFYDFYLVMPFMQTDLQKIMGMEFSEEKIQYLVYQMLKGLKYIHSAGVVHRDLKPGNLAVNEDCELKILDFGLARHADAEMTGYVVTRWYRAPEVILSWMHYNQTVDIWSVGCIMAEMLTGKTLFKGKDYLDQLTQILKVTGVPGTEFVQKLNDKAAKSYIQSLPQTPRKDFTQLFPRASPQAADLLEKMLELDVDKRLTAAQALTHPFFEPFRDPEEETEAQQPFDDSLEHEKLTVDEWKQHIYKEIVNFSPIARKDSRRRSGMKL
Method in brief: (§4)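 FLAG-tagged p38 isoform cDNA (β2, γ or δ) transfected into COS-1 cells; kinase activity of the expressed isoform measured with compound at 1 μM.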

[10] = target: Mitogen-activated protein kinase 11 (Homo sapiens) (UniProt Q15759); experiment: Inhibition of Mitogen-activated protein kinase p38 beta at 1 uM; method in brief: as §4
Homo sapiens [11] = species on record: Homo sapiens; experiment: In vitro inhibition of cytokine IL-12 release by human […]; assay type: functional; method in brief: as §3
[12] = target: T3, Mitogen-activated protein kinase 14; experiment: Inhibition of Mitogen-activated protein kinase p38 alpha at 1 uM
Method in brief: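 FLAG-tagged p38α cDNA was transfected into COS-1 cells. Kinase activity of the expressed isoform was measured with compound at 1 μM.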

[13] = target: Mitogen-activated protein kinase; ERK1/ERK2 (Homo sapiens) (UniProt P27361+P28482); experiment: Inhibition of Mitogen-activated protein kinase 3/Mitogen-activated protein kinase 1 (ERK) at 10 uM; assay type: protein assay
Method in brief: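 MCF-7 cells stimulated with EGF; ERK1/2 activity measured with a modified cell-signalling ERK1/2 kinase kit in presence of compound.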

[14] = target: T5, Mitogen-activated protein kinase 12 (Homo sapiens) (UniProt P53778); experiment: Inhibition of Mitogen-activated protein kinase p38 gamma at 1 uM; method in brief: as §4
T5 sequence (whole entry): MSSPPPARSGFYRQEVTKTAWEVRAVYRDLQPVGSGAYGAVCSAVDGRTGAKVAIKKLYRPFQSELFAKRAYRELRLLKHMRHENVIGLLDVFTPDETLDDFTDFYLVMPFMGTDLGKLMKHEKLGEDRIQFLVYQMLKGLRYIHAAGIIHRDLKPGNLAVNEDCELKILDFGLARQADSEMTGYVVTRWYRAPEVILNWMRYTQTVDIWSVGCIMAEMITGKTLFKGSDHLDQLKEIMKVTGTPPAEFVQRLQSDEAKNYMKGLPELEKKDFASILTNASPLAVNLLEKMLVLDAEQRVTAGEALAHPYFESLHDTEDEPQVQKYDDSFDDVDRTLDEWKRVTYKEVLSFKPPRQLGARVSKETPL

[15] = target: Mitogen-activated protein kinase 8 (Homo sapiens) (UniProt P45983); experiment: Inhibition of c-Jun N-terminal kinase 1 at 10 uM
Method in brief: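 JNK1 activity from UV-stimulated MCF-7 cells, measured with a JNK1 kinase kit in presence of compound.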

[16] = target: T1, Myeloperoxidase (Mus musculus); experiment: Inhibition of myeloperoxidase (MPO) activity induced by oxazolone in murine allergic contact dermatitis model at 0.5 mg/ear at 72 hr
[17] = target: T1, Myeloperoxidase (Mus musculus); experiment: Inhibition of myeloperoxidase (MPO) activity induced by TPA in murine chronic irritative contact dermatitis model at 0.5 mg/ear (in vivo); assay type: organism-based
MAP kinase p38 [18] = target: T2, MAP kinase p38; experiment: In vitro inhibition of cytokine IL-10 release by human […]; assay type: functional
Method in brief: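 Buffy-coat PBMC at 5×10^5 cells/mL in RPMI1640 with 10% FCS, glutamine, antibiotics; 30 min compound preincubation, then phytohemagglutinin stimulation and 48 h incubation.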

Mus musculus [19] = species on record: Mus musculus; experiment: Inhibition of ear swelling in oxazolone-induced murine allergic contact dermatitis at 0.5 mg/ear at 24 hr; assay type: functional
Method in brief: (§5)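 Groups of six female inbred BALB/cABOM mice (18–21 g) were sensitized with oxazolone on the clipped abdomen 7 days before right-ear challenge. Compound in acetone (20 μL) or vehicle was applied once, 30 min after challenge. Ear swelling (right minus left ear thickness) was read at 24, 48 and 72 h. Values are mean % inhibition ± SEM of four or five experiments.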

MAP kinase p38 [20] = target: T2, MAP kinase p38; experiment: In vitro inhibition of cytokine IL-8 release by human peripheral blood mononuclear cells
Mus musculus [21] = experiment: Inhibition of ear weight induced by 12-O-tetradecanoylphorbol-13-acetate (TPA) in murine chronic irritative contact dermatitis model at 0.5 mg/ear (in vivo); assay type: functional; method in brief: as §1
Mus musculus [22] = experiment: Inhibition of ear swelling induced by 12-O-tetradecanoylphorbol-13-acetate (TPA) in murine chronic irritative contact dermatitis model at 0.5 mg/ear (in vivo); assay type: functional; method in brief: as §1
Mus musculus [23] = species on record: Mus musculus; experiment: Inhibition of ear swelling induced by oxazolone induced murine allergic contact dermatitis model at 0.5 mg/ear at 72 hr; assay type: functional; method in brief: as §5
MAP kinase p38 [24] = target: T2, MAP kinase p38; experiment: In vitro inhibition of cytokine IL-6 release by human […]; assay type: functional
Method in brief: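 PBMC isolated from buffy coats, 5×10^5 cells/mL in RPMI1640 plus 2% FCS, glutamine and antibiotics. Compound added 30 min before LPS; culture 6 h. Supernatant IL-6 or IL-8 quantified by ELISA kits.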

Mus musculus [25] = experiment: Inhibition of ear swelling induced by oxazolone in murine allergic contact dermatitis model at 0.5 mg/ear at 48 hr (in vivo)

T3 sequence (Q16539 whole entry): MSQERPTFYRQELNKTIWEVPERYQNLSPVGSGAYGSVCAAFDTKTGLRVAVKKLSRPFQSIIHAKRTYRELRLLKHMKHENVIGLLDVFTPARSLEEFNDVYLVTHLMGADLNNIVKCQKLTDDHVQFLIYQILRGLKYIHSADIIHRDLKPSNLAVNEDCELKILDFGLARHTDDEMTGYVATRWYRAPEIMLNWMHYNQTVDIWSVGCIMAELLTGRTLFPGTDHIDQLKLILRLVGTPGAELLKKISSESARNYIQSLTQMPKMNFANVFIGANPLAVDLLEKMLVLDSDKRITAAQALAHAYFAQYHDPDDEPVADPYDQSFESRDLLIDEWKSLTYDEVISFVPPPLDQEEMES
Chain of Mitogen-activated protein kinase 11 (Homo sapiens) (Q15759 whole entry): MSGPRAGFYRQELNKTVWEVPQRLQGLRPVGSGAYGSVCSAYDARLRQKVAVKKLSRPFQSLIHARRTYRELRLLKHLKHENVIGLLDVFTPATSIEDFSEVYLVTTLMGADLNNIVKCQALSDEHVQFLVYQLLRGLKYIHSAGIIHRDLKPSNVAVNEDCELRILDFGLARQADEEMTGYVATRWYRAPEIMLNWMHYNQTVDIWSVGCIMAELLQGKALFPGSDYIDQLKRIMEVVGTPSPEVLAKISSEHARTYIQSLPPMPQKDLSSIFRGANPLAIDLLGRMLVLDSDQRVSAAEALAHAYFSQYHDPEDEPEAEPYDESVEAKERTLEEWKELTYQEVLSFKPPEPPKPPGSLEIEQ
Chain of Mitogen-activated protein kinase; ERK1/ERK2 (Homo sapiens) (P27361 whole entry, looked up): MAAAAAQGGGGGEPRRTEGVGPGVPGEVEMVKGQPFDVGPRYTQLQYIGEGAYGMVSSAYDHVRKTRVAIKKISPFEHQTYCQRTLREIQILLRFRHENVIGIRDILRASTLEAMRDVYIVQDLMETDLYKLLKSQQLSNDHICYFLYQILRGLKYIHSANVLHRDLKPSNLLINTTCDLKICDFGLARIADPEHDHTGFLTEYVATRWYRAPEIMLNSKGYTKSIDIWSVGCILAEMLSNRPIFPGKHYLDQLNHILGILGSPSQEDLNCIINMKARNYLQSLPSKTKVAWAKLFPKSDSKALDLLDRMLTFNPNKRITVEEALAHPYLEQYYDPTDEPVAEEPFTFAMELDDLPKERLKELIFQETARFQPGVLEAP
Chain of Mitogen-activated protein kinase; ERK1/ERK2 (Homo sapiens) (P28482 whole entry, looked up): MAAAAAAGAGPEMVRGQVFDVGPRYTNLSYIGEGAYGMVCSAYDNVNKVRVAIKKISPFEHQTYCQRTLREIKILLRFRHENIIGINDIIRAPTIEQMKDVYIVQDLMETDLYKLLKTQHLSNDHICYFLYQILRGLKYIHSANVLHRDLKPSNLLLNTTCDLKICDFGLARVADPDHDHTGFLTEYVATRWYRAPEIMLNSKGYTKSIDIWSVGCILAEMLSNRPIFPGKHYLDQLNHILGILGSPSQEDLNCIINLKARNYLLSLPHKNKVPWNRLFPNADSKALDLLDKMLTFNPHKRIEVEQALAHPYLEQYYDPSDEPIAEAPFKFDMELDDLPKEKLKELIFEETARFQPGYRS
Chain of Mitogen-activated protein kinase 8 (Homo sapiens) (P45983 whole entry): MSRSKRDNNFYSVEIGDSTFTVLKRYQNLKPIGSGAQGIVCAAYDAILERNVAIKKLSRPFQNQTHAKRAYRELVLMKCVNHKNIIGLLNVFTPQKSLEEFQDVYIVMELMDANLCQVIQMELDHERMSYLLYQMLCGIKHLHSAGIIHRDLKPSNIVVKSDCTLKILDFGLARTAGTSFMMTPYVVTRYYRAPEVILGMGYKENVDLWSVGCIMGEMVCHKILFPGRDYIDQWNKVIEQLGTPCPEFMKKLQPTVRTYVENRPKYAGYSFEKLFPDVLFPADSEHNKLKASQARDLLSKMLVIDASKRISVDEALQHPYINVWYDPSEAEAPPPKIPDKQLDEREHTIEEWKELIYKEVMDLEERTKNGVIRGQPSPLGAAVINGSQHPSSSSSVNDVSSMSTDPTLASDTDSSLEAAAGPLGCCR

Row | SMILES | IC50 (MAP kinase p38 [4]) [nM] | IC50 (MAP kinase p38 [5]) [nM] | IC50 [6] [nM] | also measured
1 | CCCCC(=O)O[C@]1(C(=O)CO)[C@@H](C)C[C@H]2[C@@H]3CCC4=CC(=O)C=C[C@]4(C)[C@@]3(F)[C@@H](O)C[C@@]21C [BETAMETHASONE VALERATE] | – | – | – | inhibition [1]: 67%; Inhibition (Mus musculus [2]): 38%; Inhibition (Mus musculus [3]): 41%
2 | Cc1ccccc1Nc1ccc(C(=O)c2ccccc2C)c(Cl)c1 | 14 | 26 | 12 | –
3 | Cc1ccccc1C(=O)c1ccc(Nc2ccccc2N)cc1 | 47 | 67 | 29 | –
4 | Cc1ccccc1Cc1ccc(Nc2ccc(F)cc2N)cc1Cl | > 10000 | > 10000 | > 100000 | –
5 | Nc1ccccc1Nc1ccc(C(=O)c2ccccc2Br)cc1 | 34 | 45 | 54 | –
6 | Cc1ccccc1C(=O)c1ccc(Nc2ccccc2[N+](=O)[O-])cc1Cl | 382 | 427 | 437 | –
7 | Nc1ccccc1Nc1ccc(C(=O)c2ccccc2)c(Cl)c1 | 214 | 437 | 139 | –
8 | Cc1cc(C(=O)c2ccccc2C)ccc1Nc1ccccc1N | 127 | 343 | 143 | –
9 | Cc1ccccc1C(=O)c1ccc(Nc2ccccc2)cc1Cl | 24 | 119 | 7 | –
10 | COc1ccccc1C(=O)c1ccc(Nc2ccccc2N)cc1Cl | 20 | 28 | 5 | –
11 | Cc1cccc(C(=O)c2ccc(Nc3ccccc3N)cc2)c1 | 467 | 580 | 574 | –
12 | Nc1ccccc1Nc1ccc(C(=O)c2ccccc2)cc1 | 159 | 226 | 145 | –
13 | Cc1ccccc1C(=O)c1ccc(Nc2ccccc2N)cc1C | 8 | 22 | 13 | –
14 | Fc1ccc(-c2ncn(C3CCNCC3)c2-c2ccncc2)cc1 [VK-19911] | – | – | – | IC50 (Homo sapiens [7]): > 1000 nM; IC50 (Homo sapiens [8]): > 1000 nM; inhibition [9]: 8%; inhibition [10]: 59%; IC50 (Homo sapiens [11]): > 1000 nM; inhibition [12]: 73%; inhibition [13]: 0%; inhibition [14]: 0%; inhibition [15]: 9%
15 | CCNC(=O)Nc1ccccc1Nc1ccc(C(=O)c2ccccc2C)c(Cl)c1 | 3 | 9 | 21 | –
16 | CCOC(=O)Nc1ccccc1Nc1ccc(C(=O)c2ccccc2C)c(Cl)c1 | 6 | 16 | 42 | –
17 | O=C(c1ccccc1)c1ccc(Nc2ccccc2)cc1 | 1349 | 175 | 193 | –
18 | Nc1ccccc1Nc1ccc(C(=O)c2ccccc2-c2ccccc2)cc1 | 444 | 483 | 811 | –
19 | CC(=O)Nc1ccccc1Nc1ccc(C(=O)c2ccccc2C)c(Cl)c1 | 10 | 21 | 63 | –
20 | Cc1cc(F)ccc1Nc1ccc(C(=O)c2ccccc2C)c(Cl)c1 | 4 | 17 | 4 | inhibition [16]: 57%; inhibition [17]: 60%; IC50 (MAP kinase p38 [18]): 51 nM; IC50 (Homo sapiens [7]): > 1000 nM; IC50 (Homo sapiens [8]): > 1000 nM; Inhibition (Mus musculus [19]): 40%; inhibition [9]: 4%; inhibition [10]: 92%; IC50 (Homo sapiens [11]): > 1000 nM; IC50 (MAP kinase p38 [20]): 79 nM; Inhibition (Mus musculus [21]): 26%; Inhibition (Mus musculus [22]): 26%; inhibition [12]: 88%; inhibition [13]: 0%; Inhibition (Mus musculus [23]): 54%; inhibition [14]: 5%; inhibition [15]: 0%; IC50 (MAP kinase p38 [24]): 35 nM; Inhibition (Mus musculus [25]): 46%
21 | Cc1ccccc1C(=O)c1ccc(N(C)c2ccccc2N)cc1Cl | 44 | 70 | 101 | –
22 | C=C(c1ccccc1C)c1ccc(Nc2ccccc2N)cc1Cl | > 10000 | > 5000 | 1550 | –
